# Source: paper PMC2813064 (Bioconjugate chemistry, 2010)
# “Also recorded” adds a separate entry of the source.
# Legend:
# [1] = Zeta potential of peptide-DNA polyplexes; type: physicochemical; details: positive (+ mV); peptide-DNA polyplex 0.5 nmol peptide per µg DNA, 5 mM Hepes, pH 7.4 (footnote), mean of ten measurements
# Method in brief: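 Polyplex was made in 5 mM Hepes at 30 µg/ml DNA with 15 nmol/ml peptide. Zeta potential was read on a ZetaPlus instrument straight after QELS particle sizing at a 90° scatter angle, as the mean of ten measurements.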
# [2] = tested on: CHO cells; experiment: In vitro gene transfer; type: cell-based; details: 10 µg pGL3, luciferase at 24 hrs, Fig. 5
# Method in brief: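 Cells: CHO, 5 × 10^5 per 35 mm well, grown to about 50% confluency in MEM with 2 or 10% FBS, 1 mM sodium pyruvate and pen/strep. Polyplexes: peptide and pGL3 at 0.1–0.75 nmol peptide per µg DNA, in HBM (5 mM Hepes, 0.27 M mannitol, pH 7.5). Triplicate wells, 24 h. Luciferase RLU were converted to fmol by standard curve and normalized to mg protein (BCA).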
# [3] = tested on: Erythrocytes; experiment: RBC hemolysis assay; type: cell-based, mice; details: peptide DNA polyplexes (1.5 nmols and 7.5 µg pGL3), pH 7.4, Fig. 4C
# Method in brief: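 Erythrocytes from male ICR mouse heart blood (heparinized) were washed three times in 0.15 M PBS pH 7.4 and diluted to 1.5 × 10^8 cells/ml. 7.5 × 10^6 cells were added to the polyplexes (1.5 nmol peptide, 7.5 µg pGL3) in triplicate and held 1 h at 37°C, then filtered. Filtrate Abs410 nm was expressed against 100% lysis with water replacing PBS.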
# [4] = tested on: HepG2, 3T3, and CHO cells; experiment: In vitro gene transfer; type: cell-based; details: 0.5 nmol peptide per µg pGL3, 10 µg pGL3, luciferase at 24 hrs, Fig. 6
# Method in brief: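 Plating: HepG2, CHO or 3T3, 5 × 10^5 cells per 35 mm well, about 50% confluent. Transfection: 10 µg pGL3 polyplex (0.5 nmol peptide/µg DNA, 30 µg/ml DNA in 5 mM Hepes/0.27 M mannitol pH 7.5), added dropwise in triplicate for 24 h in MEM with 2 or 10% FBS. Read-out: lysate luciferase (0.5 mM D-luciferin injection, 10 s integration) as fmol per mg protein, mean ± SD of triplicates.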
Substance,Zeta Potential [1] [mV],"Gene expression, fold greater than poly(Acr-Arg)4-Mal-melittin [2]",Hemolytic activity when combined with pGL3 [3],"Gene transfer, fold lower than poly(Acr-Arg)2–4-SS-melittin [4]"
(Acr-Arg)2-C-CWKKGIGAVLKVLTTGLPALISLIKRKRQQ (disulfide) [poly(Acr-Arg)2-SS-melittin],25 ± 2.2,–,–,–
(Acr-Arg)3-C-CWKKGIGAVLKVLTTGLPALISLIKRKRQQ (disulfide) [poly(Acr-Arg)3-SS-melittin],29 ± 4.5,–,–,–
(Acr-Arg)4-C-CWKKGIGAVLKVLTTGLPALISLIKRKRQQ (disulfide) [poly(Acr-Arg)4-SS-melittin],29 ± 2.6,approximately 1000 fold,completely neutralized; also recorded: non hemolytic,–
(CWKKGIGAVLKVLTTGLPALISLIKRKRQQ)2 (disulfide) [Dimeric-melittin],–,–,–,10–100 fold
W(Lys(Ac)-Arg)4-C-CWKKGIGAVLKVLTTGLPALISLIKRKRQQ (disulfide) [poly(Lys(Ac)-Arg)4-SS-melittin],20 ± 2.9,–,–,–
